MEKK3 PB1 HTS = raises or lowers MEK5 binding to the human MEKK3 PB1 domain. bead-based flow cytometry, Alexa488-MEK5 binding to MEKK3; actives lie on both sides; 0 = blocked by unlabeled MEK5, 100 = vehicle. hit rate 1.4% among 290,000. binding response (% of control), % at 10 µM. AID 1529;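 active means binding response more than 3 SD above or below the average of its plate-row segment, actives on both sides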;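 further: Alexa488 bead fluorescence after subtracting the streptavidin-only scavenger bead signal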
Apaf1 inhib = blocks human Apaf-1 apoptosome activity | hit rate 0.71% among 330,000 | reconstituted apoptosome caspase-3 activity, DEVD-Rh110 fluorescence | inhibition, % at 20 µM | O14727; active means inhibition of at least 40% at 20 µM;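 further: plate controls were DMSO wells for no effect and DEVD-CHO caspase inhibitor wells for full effect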
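Material: reconstituted apoptosome with Apaf-1, cytochrome c, caspase-9, procaspase-3, dATP. Technique: Rh110 fluorescence intensity. Buffer or medium: pH 7.5 Hepes buffer with CHAPS, BSA, DTT. Times: 30 min plus 50 min, RT.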
UBC13 inh = inhibitors of human UBC13 polyubiquitin chain formation | hit rate 0.47% among 330,000 | P61088 | TR-FRET | AID 485273 | inhibition, % at 20 µM; in the data active means inhibition above about 45%, passing the limit was not always enough
Target sequence (P61088 whole entry, looked up): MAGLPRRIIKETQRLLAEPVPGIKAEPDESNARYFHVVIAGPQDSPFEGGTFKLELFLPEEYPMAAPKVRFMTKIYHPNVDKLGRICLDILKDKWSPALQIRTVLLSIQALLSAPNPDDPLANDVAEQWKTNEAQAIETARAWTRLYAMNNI
MEKK2mut PB1 HTS = signal of MEK5 binding to mutant human MEKK2 PB1 domain; bead flow cytometry, Alexa488-MEK5 binding to MEKK2 mutant; percent response, % at 10 µM; hit rate 0.35% among 290,000; AID 1530; in the data active means percent response above about 24%, passing the limit was not always enough
MEKK2 WT-MEK5 = raises or lowers MEK5 binding to wildtype human MEKK2 PB1 domain | hit rate 1.1% among 290,000 | bead flow cytometry, Alexa488-MEK5 binding to MEKK2 WT; actives lie on both sides | binding response (% of control), % at 10 µM; in the data active means binding response below about 67% or above about 130%
Pemphigus Ab inh = blocks pemphigus antibody binding to human desmoglein-3 | hit rate 0.48% among 310,000 | DSG3-coupled beads, scFv-anti-DSG3-GFP binding, flow cytometry; stronger effect = lower value | AID 588358 | binding (percent of control), % at 10 µM;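 active means binding more than 3 SD below its plate's average and above zero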
MEKK2wt confirm = raises or lowers MEK5 binding to wildtype human MEKK2, retest; AID 1892; shares compounds with MEKK3 PB1 HTS; hit rate 2.4% among 5,900; bead flow cytometry, Alexa488-MEK5 binding to MEKK2 WT; actives lie on both sides; binding response (% of control), % at 10 µM; in the data active means binding response below about 16% or above about 210%; inactive means in between
MEKK2mut confirm = signal of MEK5 binding to mutant human MEKK2, retest; shares compounds with MEKK3 PB1 HTS; percent response, % at 10 µM; hit rate 2% among 5,900; bead flow cytometry, Alexa488-MEK5 binding to MEKK2 mutant; in the data active means percent response mostly above about 71%, no sharp cut-off; inactive means mostly below about 38%;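 further: higher means compound restores mutant binding toward wildtype level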
MEKK3 confirm = confirmation of inhibitors of MEK5 binding to human MEKK3. bead flow cytometry, Alexa488-MEK5 binding to MEKK3; stronger effect = lower value. AID 1894. shares compounds with MEKK3 PB1 HTS. binding response (% of control), % at 10 µM. hit rate 1.8% among 5,900;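 active means binding response below 72% of control, or above a set upper limit, though filed actives all read lower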;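 further: 100% = DMSO only wells and 0% = binding blocked by excess unlabeled MEK5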
An asterisk follows results filed as active; ? = inconclusive; . = not tested or not shown; + = active, no number; ! = not active in a repeat; [ ] = remark or other dose. Sampled rows, rich in hits. Any-hit rate of the full collection: about 3.2%.

SMILES	MEKK3 PB1 HTS	Apaf1 inhib	UBC13 inh	MEKK2mut PB1 HTS	MEKK2 WT-MEK5	Pemphigus Ab inh	MEKK2wt confirm	MEKK2mut confirm	MEKK3 confirm
CCCC1Cc2c(sc(NC(=S)NC(=O)c3ccccc3)c2C#N)CO1 (stereo not drawn)	134.0*	10.1	-16.7	0.0	105.0	.	97.0	-3.0	93.0
CCCC(=Nc1ccccc1)C1=C(O)C(C(=O)OC)C(C)(C)CC1=O (stereo not drawn)	100.0	-3.4	-3.2	3.0	103.0	102.7	.	.	.
O=C(COC(=O)Cc1ccccc1F)NCCNC(=O)COC(=O)Cc1ccccc1F	.	5.4	-2.4	.	.	92.5	.	.	.
Cc1c(NS(=O)(=O)c2cc(C(=O)NC(C)c3ccccc3)ccc2Cl)c(=O)n(-c2ccccc2)n1C (stereo not drawn)	.	-2.3	-5.0	.	.	98.2	.	.	.
Cn1ccnc1Sc1ccc(C=O)cc1[N+](=O)[O-]	74.0*[inhibitor]	4.0	-16.0	-2.0	91.0	107.8	94.0	-7.0	96.0
O=C(COc1c(F)c(F)cc(F)c1F)NC(=O)NC1CCCC1	56.0*[inhibitor]	16.2	-7.8	-8.0	60.0	?	101.0	5.0	100.0
CCCOc1ccc(CC(=O)N/N=C\c2ccc(F)cc2)cc1	113.0	18.3	2.2	4.0	114.0	113.2	.	.	.
C=CCN1C(=O)c2ccc(C(=O)N3CCN(S(=O)(=O)c4cccc(Cl)c4)CC3)cc2C1=O	104.0	14.0	-0.3	8.0	111.0	.	.	.	.
CCS(=O)(=O)N1CCN(c2ccc([N+](=O)[O-])c(NC(C)c3ccccc3)c2)CC1 (stereo not drawn)	103.0	15.6	-20.4	5.0	102.0	.	.	.	.
O=C(C[n+]1ccc(Cc2ccccc2)cc1)Nc1ccccc1	86.0	-2.7	8.5	64.0*	125.0	102.4	111.0	3.0	98.0
C=CCOc1ccc(-c2n[nH]c(=S)o2)cc1	131.0*	-15.2	5.0	0.0	112.0	86.9	94.0	-2.0	98.0
Cc1c(C(=O)Nc2ccc(Oc3ccccc3)cc2)sc2nc3n(c(=O)c12)CCC3	77.0*[inhibitor]	14.6	19.0	-10.0	87.0	110.9	99.0	-7.0	100.0
CC(OC(=O)c1cccc(-n2cnnn2)c1)C(=O)Nc1cccc(Cl)c1 (stereo not drawn)	.	2.6	4.6	.	.	104.5	.	.	.
N/C(=N\OS(=O)(=O)c1ccccc1)c1cccnc1	130.0*	.	.	0.0	106.0	95.6	109.0	7.0	108.0
Cc1cc(C(=O)COC(=O)CNS(=O)(=O)c2ccc3ccccc3c2)c(C)n1-c1ccccc1	164.0*	14.4	4.0	0.0	102.0	99.0	99.0	1.0	107.0
Cc1cn([C@H]2C[C@H](O)[C@@H](CNC=O)O2)c(=O)[nH]c1=O	.	.	.	.	.	95.4	.	.	.
CCc1cc(C(=O)N=Nc2c(O)[nH]c3c(Br)cc(Br)cc23)c2ccccc2n1	139.0*	8.7	-14.5	0.0	106.0	84.0	87.0	-6.0	100.0
COc1ccc(CCn2c(NN=C3CCCCC3)nc3c2c(=O)[nH]c(=O)n3C)cc1	65.0*[inhibitor]	-3.4	-52.9	-9.0	57.0*[inhibitor]	98.1	99.0	-1.0	97.0
CCCCC(=O)NCCNc1nc2c(c(=O)n(C)c(=O)n2C)n1Cc1ccccc1	2.0*[inhibitor]	8.0	-6.4	-14.0	2.0*[inhibitor]	99.1	109.0	5.0	104.0
Cc1cccc(-n2cc(CN3CCN(Cc4nccn4C)CC3)c(-c3cccc(F)c3)n2)c1	106.0	11.4	11.5	34.0	153.0*	93.2	138.0	19.0	107.0
COC(=O)c1ccc(Sc2ccc(C)cc2)c(N)c1	102.0	1.3	29.5	5.0	105.0	85.6	.	.	.
O=C1Nc2cc(C(=O)NCCN3CCCCCC3)ccc2S/C1=C/c1ccccc1F	.	.	.	.	.	108.0	.	.	.
CCOC(=O)C1CCCN(C(=O)CNC(=O)c2ccc(Br)o2)C1 (stereo not drawn)	.	11.9	-5.7	.	.	101.9	.	.	.
CC(NCCCOc1cccc2ccccc12)c1ccccc1 (stereo not drawn)	107.0	24.3	18.5	18.0	175.0*	109.9	156.0	26.0	110.0
Cc1ccc2cc(CN(Cc3nnnn3C3CCCCC3)CC3CCCO3)c(=O)[nH]c2c1 (stereo not drawn)	1.0*[inhibitor]	2.3	5.6	-20.0	-3.0*[inhibitor]	84.3	94.0	-1.0	99.0
SMILES	MEKK3 PB1 HTS	Apaf1 inhib	UBC13 inh	MEKK2mut PB1 HTS	MEKK2 WT-MEK5	Pemphigus Ab inh	MEKK2wt confirm	MEKK2mut confirm	MEKK3 confirm
CCN=C1NN=C(c2cc(C)n(CCc3ccccc3)c2C)CS1	106.0	.	.	12.0	130.0	86.2	.	.	.
CCCCCC(=O)N1CC2(CC(c3cccc(NC(=O)CC(c4ccccc4)c4ccccc4)c3)=NO2)C[C@@H]1C(N)=O (stereo partly drawn)	81.0*[inhibitor]	19.2	8.6	3.0	96.0	102.5	98.0	-11.0	98.0
COc1ccc(NC(=O)N(C)C[C@H]2Oc3ccc(NC(=O)Nc4ccc5c(c4)OCO5)cc3C(=O)N([C@H](C)CO)C[C@@H]2C)cc1	.	.	.	.	.	102.2	.	.	.
COc1ccc(CN(C(=O)c2ccc(C)cc2)C2CCS(=O)(=O)C2)cc1 (stereo not drawn)	103.0	1.2	3.1	0.0	96.0	.	.	.	.
CC1(C)Cc2c(C#N)c(N)sc(=S)c2CS1	85.0	11.3	-18.0	-21.0	56.0*[inhibitor]	107.7	79.0	-10.0	97.0
Cc1ccc(C)c2c1cc(C)c1nnc(SCC(=O)c3cccs3)n12	148.0*	-5.1	12.2	4.0	112.0	97.7	99.0	-6.0	97.0
CN(/N=C/C=C/c1ccccc1)C1=NS(=O)(=O)c2ccccc21	134.0*	.	.	0.0	106.0	85.9	102.0	-3.0	97.0
O=C(CCCOc1ccccc1)NCCc1nc2ccccc2[nH]1	74.0*[inhibitor]	7.5	12.1	-6.0	87.0	100.9	106.0	5.0	101.0
CCN1CCN(C(=O)c2ccc(CS(=O)(=O)Cc3ccccc3Cl)o2)CC1	.	.	.	.	.	97.3	.	.	.
CC1C(=O)N(Cc2cn(CCC3OCCO3)nn2)CCS(=O)(=O)N1Cc1ccc(-c2ccc(Cl)cc2)cc1 (stereo not drawn)	.	.	.	.	.	110.8	.	.	.
O=C1/C(=N\S(=O)(=O)c2cccs2)C([n+]2cccc(Cc3ccccc3)c2)=C([O-])c2ccccc21	102.0	34.2	-104.6	23.0	100.0	91.5	.	.	.
O=C(NC1CC2CCCC(C1)N2Cc1ccccc1)C1CCCCC1 (stereo not drawn)	146.0*	-4.4	3.9	6.0	130.0	102.4	96.0	-6.0	100.0
Cc1cc(C)c2c(N)c(C(=O)Nc3c(C)n(C)n(-c4ccccc4)c3=O)sc2n1	98.0	-4.3	-10.6	2.0	101.0	115.9	.	.	.

Screening results from PubChem BioAssay.
